Assay results published in ChEMBL document CHEMBL1926561, “Neuroprotective efficacy of quinazoline type phosphodiesterase 7 inhibitors in cellular cultures and experimental stroke model” (Eur J Med Chem, 2012).
Values belong to the compound of their own block, whether it stands above or below them. Activity calls are given as the source filed them. No cut-off for these calls is given here.

Tests used:
[1] = test system: Astrocyte; experiment: Antiinflammatory activity against P2 rat astrocytes assessed as inhibition of LPS-induced nitrite production at 30 uM administered 1 hr before LPS challenge measured after 24 hrs by Griess reaction; assay type: functional, cell-based
Summary of the method: (§1)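 Astrocytes from neonatal (P2) rat cortex, grown in HAMS/DMEM (1:1) with 10% FBS, shaken to remove microglia and oligodendrocytes, then expanded. Cells were pretreated with compound for 1 h, then stimulated with LPS for 24 h. Nitrite in the medium was measured by Griess reaction. Means ± SD of three independent experiments.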

[2] = test system: Microglia; experiment: Antiinflammatory activity against rat microglial assessed as inhibition of LPS-induced nitrite production at 30 uM administered 1 hr before LPS challenge measured after 24 hrs by Griess reaction; assay type: functional
Summary of the method: (§2)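 Rat microglia shaken off 15-day mixed glial cultures and kept in HAMS/DMEM (1:1) with 10% FBS plus 10 ng/ml GM-CSF; purity >98% by OX42 staining. Cells were pretreated with compound for 1 h, then given LPS for 24 h. Nitrite in the medium was measured by Griess reaction. Means ± SD of three independent experiments.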

[3] = test system: Cerebral cortex neuron; experiment: Antiinflammatory activity against E18 rat primary cortical neurons assessed as inhibition of […] at 30 uM […] measured after 24 hrs by Griess reaction; assay type: functional, cell-based
Summary of the method: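 Rat E18 cortical neurons, plated on poly-lysine/gelatin and kept in Neurobasal with B-27, used at 7 days in culture. They were exposed for 24 h, with or without inhibitor, to cell-free supernatant from LPS-stimulated primary microglia. Nitrite in the medium was measured by Griess reaction. Means ± SD of three independent experiments.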

[4] = Permeability of the compound after 2.5 hrs by PAMPA-BBB assay
[5] = molecular target: T1, High affinity 3',5'-cyclic-AMP phosphodiesterase 7A (Homo sapiens, UniProt Q13946); experiment: Inhibition of PDE7A assessed as hydrolysis of [3H]cAMP at 10 uM after 20 mins by scintillation proximity assay
T1 sequence (Q13946 whole entry): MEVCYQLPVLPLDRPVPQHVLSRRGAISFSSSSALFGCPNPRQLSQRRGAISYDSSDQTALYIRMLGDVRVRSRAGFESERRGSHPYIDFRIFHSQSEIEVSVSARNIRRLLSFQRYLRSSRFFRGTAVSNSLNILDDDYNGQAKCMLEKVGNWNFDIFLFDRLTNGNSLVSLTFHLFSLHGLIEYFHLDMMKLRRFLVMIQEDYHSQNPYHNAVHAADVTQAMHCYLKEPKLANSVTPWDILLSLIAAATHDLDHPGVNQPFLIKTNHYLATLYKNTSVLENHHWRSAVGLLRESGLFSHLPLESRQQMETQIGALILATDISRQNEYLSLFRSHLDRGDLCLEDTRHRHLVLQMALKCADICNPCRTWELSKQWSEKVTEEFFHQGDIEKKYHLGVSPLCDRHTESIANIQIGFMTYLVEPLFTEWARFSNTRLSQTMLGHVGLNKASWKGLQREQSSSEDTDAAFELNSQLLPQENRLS
Summary of the method: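 PDE7A1 enzyme (0.02 units) incubated with 5 nCi [³H]cAMP plus inhibitor in kit assay buffer, 20 min at 30 °C. Scintillation binding beads (1 mg) then added to capture [³H]AMP, shaken 1 h at room temperature, settled 30 min, radioactivity counted.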

[6] = molecular target: T1, High affinity 3',5'-cyclic-AMP phosphodiesterase 7A; experiment: Inhibition of PDE7A assessed as hydrolysis of [3H]cAMP after 20 mins by scintillation proximity assay
Summary of the method: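 Purified PDE7A1 (0.02 units) was incubated with 5 nCi [3H]cAMP and inhibitor in kit assay buffer for 20 min at 30 °C. Scintillation beads binding [3H]AMP were added, shaken 1 h at room temperature and left to settle 30 min, then radioactivity was counted. IC50 came from a sigmoidal dose-response fit of radioactivity vs log concentration.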

[7] = test system: Astrocyte; experiment: Antiinflammatory activity against P2 rat astrocytes assessed as inhibition of LPS-induced nitrite production at 10 uM administered 1 hr before LPS challenge measured after 24 hrs by Griess reaction; assay type: functional, cell-based; summary of the method: as §1
[8] = test system: Microglia; experiment: Antiinflammatory activity against rat microglial assessed as inhibition of LPS-induced nitrite production at 1 uM administered 1 hr before LPS challenge measured after 24 hrs by Griess reaction; assay type: functional; summary of the method: as §2
[9] = test system: Mus musculus; experiment: Neuroprotective effect against middle cerebral artery occlusion-induced focal cerebral ischemia in Swiss mouse stroke model assessed as reduction in infarct volume at 5 mg/kg after 15 mins (reference value: 15.4 +/- 1.1 %); assay type: functional; set-up: scale not given: the % may be the effect or the level left
[10] = test system: Microglia; experiment: Antiinflammatory activity against rat microglial assessed as inhibition of LPS-induced nitrite production at 10 uM administered 1 hr before LPS challenge measured after 24 hrs by Griess reaction; assay type: functional; summary of the method: as §2

SMILES: O=c1c2ccccc2[nH]c(=S)n1-c1ccccc1
Activity [1]: Active
Activity [2]: Active
Activity [3]: Active

SMILES: Cn1c(=O)c2c(ncn2C)n(C)c1=O [CAFFEINE]
Papp at 2.5 h [4]: 1.7 ×10⁻⁶ cm/s

SMILES: O=c1c2ccccc2[nH]c(=S)n1-c1cccnc1
inhibition [5]: 10%

SMILES: O=c1c2cccc(Cl)c2[nH]c(=S)n1-c1c(F)cccc1F
inhibition [5]: 74.9%
IC50 [6]: 6.1 µM
Activity [7]: Active
Activity [8]: Active

SMILES: COc1cc2[nH]c(=S)n(-c3ccccc3)c(=O)c2cc1OC
inhibition [5]: 13.2%

SMILES: Cc1cc(Br)c2[nH]c(=S)n(-c3ccccc3)c(=O)c2c1
inhibition [5]: 4%

SMILES: COc1cc2[nH]c(=S)n(-c3cccnc3)c(=O)c2cc1OC
inhibition [5]: 19%

SMILES: Cc1cccc2c(=O)n(-c3ccccc3Br)c(=S)[nH]c12
Activity [1]: Active
Activity [2]: Active
Activity [3]: Active
Papp at 2.5 h [4]: 23.9 ×10⁻⁶ cm/s

SMILES: O=c1[nH]c2ccccc2c(=O)n1-c1ccc(Br)cc1F
inhibition [5]: 2.5%

SMILES: O=c1c2cccc(Cl)c2[nH]c(=S)n1-c1ccccc1Br
inhibition [5]: 63.4%
IC50 [6]: 1.8 µM
Activity [7]: Active
Activity [10]: Active

SMILES: CCn1cc(C(=O)O)c(=O)c2cc(F)c(N3CCNCC3)nc21 [ENOXACIN]
Papp at 2.5 h [4]: 1.2 ×10⁻⁶ cm/s

Continued, in another order:

inhibition [5]: 2.7%
SMILES: O=c1c2ccncc2[nH]c(=S)n1-c1cccnc1

inhibition [5]: 12.7%
SMILES: COc1cc2[nH]c(=S)n(CCN3CCCCC3)c(=O)c2cc1OC

inhibition [5]: -3.1%
SMILES: O=c1c2cccnc2[nH]c(=S)n1-c1ccccc1

inhibition [5]: 9.3%
SMILES: O=c1c2ccncc2[nH]c(=S)n1-c1ccccc1

inhibition [5]: -8.3%
SMILES: COc1ccc(CCn2c(=O)[nH]c3ccc(Br)cc3c2=O)cc1

inhibition [5]: 9.3%
SMILES: COc1ccc(Cn2c(=O)[nH]c3ccccc3c2=O)cc1

inhibition [5]: 22.1%
SMILES: COc1ccc(CCn2c(=O)[nH]c3cnccc3c2=O)cc1

inhibition [5]: 17.9%
SMILES: COc1cc2[nH]c(=S)n(CCN3CCOCC3)c(=O)c2cc1OC

inhibition [5]: 21.2%
SMILES: O=c1c2ccccc2[nH]c(=S)n1CCN1CCCCC1

Papp at 2.5 h [4]: 23.8 ×10⁻⁶ cm/s
SMILES: S=c1[nH]c2ccccc2c(=S)n1-c1ccccc1
Activity [1]: Active
Activity [2]: Active
Activity [3]: Active
Activity [9]: 10.8%

Papp at 2.5 h [4]: 15.7 ×10⁻⁶ cm/s
SMILES: CNCCCN1c2ccccc2CCc2ccccc21 [DESIPRAMINE]

inhibition [5]: 8%
SMILES: COc1ccc(Cn2c(=O)[nH]c3ncccc3c2=O)cc1

Papp at 2.5 h [4]: 7.7 ×10⁻⁶ cm/s
SMILES: CN(C)CCCN1c2ccccc2Sc2ccccc21 [PROMAZINE]

inhibition [5]: -7.2%
SMILES: COc1ccc(CCn2c(=O)[nH]c3ccccc3c2=O)cc1

inhibition [5]: 12.8%
SMILES: O=c1c2cccnc2[nH]c(=S)n1-c1cccc(Br)c1

inhibition [5]: 13.2%
SMILES: O=c1c2ccccc2[nH]c(=S)n1CCN1CCOCC1
